Measured values of several laboratories.
Lines come from different studies, so protocols differ.
Target: Ephrin type-B receptor 1 (EPHB1, Homo sapiens, UniProt P54762)

`COc1cc2ncnc(Nc3ccc(Oc4ccccc4)c(C)c3C)c2cc1OC` gave an inhibition of 3% (enzyme activity, inhibitor; 1 µM).
`O=C(Nc1ccc(Oc2ccc(F)cc2)cc1)N1CCc2ncccc2[C@H]1c1ccc(F)cc1` has a remaining binding of 100% (cell-free assay, competition with immobilised ligand; 1 µM).
`COc1cc(-c2cc(-c3ccc(N4CCNCC4)cc3)cnc2C)cc(OC)c1OC` has an inhibition of 6% (enzyme activity, inhibitor; 1 µM).
With `Cn1c(=O)n(-c2ccc(C(C)(C)C#N)cc2)c2c3cc(-c4cnc5ccccc5c4)ccc3ncc21` the remaining activity was 133% (enzyme activity, inhibitor; 10 µM).
The remaining signal of `C#Cc1cccc(Nc2ncnc3cc(OCCOC)c(OCCOC)cc23)c1` is reported as 100% (cell-free assay; 0.5 µM).
The remaining binding of `CC(=O)c1c(NS(C)(=O)=O)c2cc(-c3ccc(Cl)cc3)c(-c3ccc(Cl)cc3Cl)nc2n(C)c1=O` is reported as 100% (cell-free assay, competition with immobilised ligand; 1 µM).
The remaining signal of `O=C1Nc2ccc(Cl)cc2C1=Cc1cc(Cl)c(O)c(Cl)c1` is reported as 91% (cell-free assay; 0.5 µM).
With `C=CC(=O)Nc1cc(Nc2nccc(Nc3cc(Cl)c(F)cc3C(C)(C)O)n2)c(OC)cc1N1CC[C@@H](N(C)C)C1` the inhibition was 24% (enzyme activity, inhibitor; 1 µM).
For `O=C(O)[C@H]1[C@H](Cn2nnc3ccccc3c2=O)CC[C@@H]1C(=O)c1ccc(OCCC2CCOCC2)cc1`, the remaining binding was 100% (cell-free assay, competition with immobilised ligand; 1 µM).
`FC(F)c1nc2ccccc2n1-c1nc(N2CCOCC2)nc(N2CCOCC2)n1` has a remaining activity of 96% (enzyme activity, inhibitor; 10 µM).
With `CCN(CC)CCNC(=O)c1c(C)[nH]c(/C=C2\C(=O)Nc3ccc(F)cc32)c1C` the inhibition was 91% (enzyme activity, inhibitor; 10 µM).
With `COc1cc(Cl)c(C(=O)N[C@@H](CN[C@H]2CC[C@@H](N)CC2)Cc2ccc(C#N)cc2)cc1-c1ccc(CN[C@H](C)c2ccc(C)cc2)o1` the remaining activity was 122% (enzyme activity, inhibitor; 1 µM).
The remaining signal of `Cc1ccc(NC(=O)c2ccc(C)c(C(F)(F)F)c2)cc1C#Cc1nn(C2CCC(O)CC2)c2ncnc(N)c12` (centres unmarked) is reported as -1% (cell-free assay; 10 µM).
`COc1cc(Nc2cnc(C#N)c(O[C@H](C)CN(C)C)n2)ncc1-c1cnn(C)c1` has a remaining activity of 100% (enzyme activity, inhibitor, radiometric; 1 µM).
With `O=C1NC(c2ccccn2)Sc2ccccc21` (centres unmarked) the remaining binding was 90% (cell-free assay, competition with immobilised ligand; 1 µM).
`COc1cc(Nc2c(C#N)cnc3cc(OCCCN4CCN(C)CC4)c(OC)cc23)c(Cl)cc1Cl` has a remaining signal of 11.8% (cell-free assay; 0.5 µM).
The remaining signal of `Cc1ccc(C(=O)Nc2ccc(CN3CCN(C)CC3)c(C(F)(F)F)c2)cc1C#Cc1cnc2cccnn12` is reported as 29% (cell-free assay; 23.5 nM).
`O=C(N1CCS(=O)(=O)CC1)N1C[C@H](c2ccc(OC(F)(F)F)cc2)C[C@H](c2nc(C3CC3)no2)C1` has a remaining binding of 100% (cell-free assay, competition with immobilised ligand; 1 µM).
The remaining activity of `O=C(Nc1cnn(-c2csc(C(=O)NC3COC3)c2)c1)Nc1ccccc1Cl` is reported as 100% (enzyme activity, inhibitor; 5 µM).
For `CCCS(=O)(=O)Nc1ccc(F)c(C(=O)c2c[nH]c3ncc(-c4ccc(Cl)cc4)cc23)c1F`, the inhibition was under 10% (enzyme activity, inhibitor; 1 µM).
With `Cc1ccc(Nc2nccc(N(C)c3ccc4c(C)n(C)nc4c3)n2)cc1S(N)(=O)=O` the inhibition was 8% (enzyme activity, inhibitor; 0.3 µM).
The inhibition of `CC/C(=N\NC(=O)NCc1cccc(O)c1)c1ccc(O)c(C)c1O` is reported as -1% (enzyme activity, inhibitor; 0.1 µM).
For `Clc1ccc(Nc2nnc(Cc3ccncc3)c3ccccc23)cc1`, the remaining signal was 107% (cell-free assay; 0.5 µM).
The remaining binding of `CO[C@@H](C)c1c(Nc2ccc([C@@H](N(C)C(=O)C3CCS(=O)(=O)CC3)C(F)(F)F)cc2)cnc2cc(Cl)nn12` is reported as 92% (cell-free assay, competition with immobilised ligand; 1 µM).
`Nc1ncnc2occ(-c3ccc(NC(=O)Nc4cc(C(F)(F)F)ccc4F)cc3)c12` gave a remaining signal of 0% (cell-free assay; 20 µM).
The remaining binding of `CCC(=N\O)/C(C)=C/c1ccc(F)cc1` is reported as 100% (cell-free assay, competition with immobilised ligand; 1 µM).
For `CC(C)(C)c1nc(-c2cccc(NS(=O)(=O)c3c(F)cccc3F)c2F)c(-c2ccnc(N)n2)s1`, the remaining activity was 94% (enzyme activity, inhibitor, radiometric; 1 µM).
The remaining activity of `CCCOc1ccc(OC)c(F)c1C(=O)c1ccc(C(=O)N[C@@H]2CNC[C@H]2NC(=O)c2ccc3[nH]ncc3c2)cc1` is reported as 42% (enzyme activity, inhibitor; 10 µM).
`O=C(NC[C@@H]1[C@H]2CN(C(=O)OCc3cc(C(F)(F)F)cc(C(F)(F)F)c3)C[C@@H]12)c1ccc2[nH]nnc2c1` has a remaining binding of 100% (cell-free assay, competition with immobilised ligand; 1 µM).
